SIRT5 inh: SIRT5 desuccinylase inhibitors, primary screen, biochemical, fluorescence imaging, single point, set 5 | Purified SirT5, succinyl-peptide AMC, trypsin-coupled fluorescence | 1.1% of 330,000 active | inhibition, % at 15 µM | NAD-dependent protein deacylase sirtuin-5, mitochondrial (Homo sapiens), Q9NXA8; in the data active = inhibition above about 15%; inconclusive = no clear call, values can overlap the other calls
Target sequence (Q9NXA8 whole entry, looked up): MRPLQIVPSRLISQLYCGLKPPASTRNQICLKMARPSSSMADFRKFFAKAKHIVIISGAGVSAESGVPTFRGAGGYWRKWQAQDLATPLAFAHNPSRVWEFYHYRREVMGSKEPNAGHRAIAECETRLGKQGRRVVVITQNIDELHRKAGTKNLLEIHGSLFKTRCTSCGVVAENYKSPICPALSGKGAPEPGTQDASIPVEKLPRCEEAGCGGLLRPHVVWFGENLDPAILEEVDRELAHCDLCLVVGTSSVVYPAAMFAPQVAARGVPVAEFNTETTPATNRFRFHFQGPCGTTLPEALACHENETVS
ERp5 inh: inhibitors of ERp5-driven insulin aggregation, primary screen, biochemical, turbidity, absorbance 650 nm, single point | inhibition, % at 9.99 µM | 90 min | 0.05% of 350,000 active;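 active = mean replicate inhibition above about 25%, with every replicate also reaching it, limit read from the data, passing the limit was not always enough; inconclusive = only one of those two criteria met; inactive = neither criterion met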
PDI turbidity: inhibitors of human PDI, primary screen, biochemical, turbidity, single point, plate reader | Protein disulfide-isomerase (Homo sapiens), P07237 | PDI insulin aggregation turbidity, A650, 90 min | inhibition, % at 10 µM | 0.052% of 350,000 active;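 active = mean inhibition across replicates of 30% or more, whatever share of single replicates reach that level; inconclusive = mean inhibition below 30% while every single replicate reaches 30%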
S100A4 inh HTS: inhibitors of S100A4-myosin IIA peptide binding, primary screen, biochemical, fluorescence polarization, TAMRA-MyoIIA peptide; Protein S100-A4 (Homo sapiens), P26447; inhibition, % at 10.7 µM; AID 652163, 2013; 0.14% of 360,000 active;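 active = mean inhibition of at least 70% across replicates, with every replicate also reaching that level; inconclusive = mean inhibition reaches 70% but some replicates fall short; inactive = mean inhibition below 70%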
Target sequence (P26447 whole entry, looked up): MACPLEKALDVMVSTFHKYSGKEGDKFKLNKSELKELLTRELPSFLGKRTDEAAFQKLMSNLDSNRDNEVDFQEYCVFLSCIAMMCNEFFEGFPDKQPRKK
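Test system: S100A4 monomer protein; Medium: HEPES pH 7.2 with CaCl2, KCl, NaCl, DTT, Triton; Probe or stimulus: TAMRA-labelled myosin IIA heavy-chain peptide probe, 5 nM; Doses: one dose per compound; Times: polarization read 5 min after assay mix addition, stable 5–60 min; Benchmarks: neutral control DMSO, positive control TFP.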
INS-1E GSIS act: GLuc luminescence reporter in INS-1E cells, primary screen for activators of glucose-dependent secretion of insulin; INS-1E GLuc reporter insulin secretion, 2-3 h; activation, % at 16.6 µM; 0.61% of 370,000 active; AID 743287, 2014;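 active = lowest replicate activation of at least 40%, so every replicate reaches that level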;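 note: 0% = median of neutral control wells and 100% = median of IBMX positive control wells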
An asterisk follows results filed as active; ? = inconclusive; nt = not tested or not shown; ! = repeats disagree. Rows were chosen to be rich in hits. Some 1.5% of all compounds tested hit in one or more screens of this group.

SMILES	SIRT5 inh	ERp5 inh	PDI turbidity	S100A4 inh HTS	INS-1E GSIS act
Cc1cccc(Cn2ccc(-c3ccc(Cl)cc3)c(C#N)c2=O)c1	nt	nt	0	nt	95*
O=C(Nc1ccc(C(=O)N2CCCC2)cc1)c1cccc(C(F)(F)F)c1	-1	8	-5	-6	48*
CCCN1C[C@H](C)[C@@H](OC)CN(C)C(=O)c2cc(NC(=O)c3ccccc3F)ccc2OC[C@@H]1C	4	0	nt	-7	-13
CN1C(=S)N(c2ccccc2)C(=O)/C1=C/c1cccs1	nt	nt	-6	nt	68*
CCOc1nc(NC(=O)NS(=O)(=O)c2cccc(Cl)c2)nc(-c2ccccc2)n1	-3	-7	-2	-1	71*
CO[C@H]1CC[C@H]2CCN(C)C(=O)[C@H](C)[C@@H](OC)CN(C)C(=O)c3cccc(C#N)c3OC[C@H]1O2	0	4	nt	2	6
CCOc1ccc(NC(=O)CSc2ccc3nnc(-c4ccccn4)n3n2)cc1	18*	3	-1	-2	-7
C[C@H]1CN([C@@H](C)CO)C(=O)Cc2cc(NS(=O)(=O)c3ccccc3)ccc2O[C@@H]1CN(C)C(=O)NC1CCCCC1	0	-7	nt	11	4
O=C(O)CCNc1nc(C(F)(F)F)nc2ccccc12	48*	8	0	1	1
CN1CCN(C(=O)c2cc3c(c(-c4cccc(-c5cccc(C(=O)N(C)C)c5)c4)n2)[C@@H](CCO)N([S@](=O)C(C)(C)C)C3)CC1	0	3	nt	-7	18
Fc1cccc(CCN2CCNC[C@@H]2c2ccccc2)c1	nt	2	11	-24	-17
CCCCCCn1c(O)c(/C=C2\C=NN=C2c2ccccc2)sc1=S	nt	nt	4	nt	164*
CCOc1cc(/C=N/N=C2/NC(=O)C(CC(=O)O)S2)ccc1OS(=O)(=O)c1ccc(C)cc1 (stereo not drawn)	4	-3	0	2	17
CS(=O)(=O)N1[C@@H]2c3ccc(-c4ccccc4F)c(=O)n3C[C@@H]2[C@@H](CO)[C@@H]1C(=O)NCC1CC1	-10	1	nt	18	2
O=C(c1ccccc1)N1CC[C@@H]2[C@@H](CO)Nc3ccc(C#Cc4cccc(F)c4)cc3[C@@H]21	nt	nt	nt	nt	3
CN(C)/C=C/c1oc2ccc(O)cc2c1[N+](=O)[O-]	24*	5	1	-3	-10
O=[N+]([O-])c1ccccc1CN1CCN(S(=O)(=O)Cc2ccccc2)CC1	-4	6	6	105*	2
CCOc1ccccc1C(=O)Nc1ccc2nc3n(c(=O)c2c1)CCCCC3	23*	-1	-6	-1	19
COCc1cn(CC[C@H]2CC[C@@H](NC(=O)Nc3ccc(F)cc3)[C@H](CO)O2)nn1	-4	3	nt	-13	6
CCNc1nc(NC(N)=S)nc(NC(C)(C)C)n1	8	6	-2	30	70*
COc1ccc(S(=O)(=O)Nc2ccc3c(c2)C(=O)N([C@H](C)CO)C[C@H](C)[C@H](CN(C)S(=O)(=O)c2cccs2)OCCCC[C@@H](C)O3)cc1	11	-5	nt	-2	25
C[C@H]1CN([C@@H](C)CO)C(=O)c2cc(NC(=O)C3CC3)ccc2O[C@H]1CN(C)S(=O)(=O)c1cn(C)cn1	29*	-3	nt	-5	8
CC(C)C(=O)NCCCc1ccccc1	nt	nt	5	nt	nt
O=C(CC1c2cc(F)ccc2C=C(c2ccsc2)N1c1ccc(C#CCCO)cc1)c1ccco1 (stereo not drawn)	17*	-14	nt	-2	-15
CCCCc1c(-c2ccccc2)ncn1CCc1ccccc1OC	0	-4	nt	-4	38
SMILES	SIRT5 inh	ERp5 inh	PDI turbidity	S100A4 inh HTS	INS-1E GSIS act
COc1ccc(CN2C[C@@H](O)COC[C@H]3O[C@@H](CC(=O)NCCN4CCCC4)CC[C@@H]32)cc1	nt	nt	nt	nt	-3
Cc1ccc(S(=O)(=O)c2cc(Nc3ccccc3)ccc2O)cc1	nt	-2	-7	-1	3
Cc1cc(C)nc(N/N=C/c2sccc2C)n1	20*	0	-1	-3	6
C[C@@H]1CN([C@H](C)CO)C(=O)c2cccc(NC(=O)c3ccncc3)c2O[C@H]1CN(C)C(=O)Nc1ccc(C(F)(F)F)cc1	3	1	nt	2	2
Cc1ccc(-n2nnnc2SCC(=O)Nc2ncc(Cc3ccccc3Cl)s2)cc1	nt	nt	-5	nt	156*
CCC(=O)N(C)C[C@H]1Oc2cc(-c3cccc(OC)c3)ccc2S(=O)(=O)N([C@H](C)CO)C[C@H]1C	-3	-5	nt	3	8
COc1ccc(S(=O)(=O)Nc2ccc3c(c2)CC(=O)N([C@H](C)CO)C[C@H](C)[C@@H](CN(C)CC2CC2)O3)cc1	6	1	nt	118*	2
CC1CCC(NC(=O)CN2C(=O)NC3(CCCCCC3)C2=O)CC1 (stereo not drawn)	16*	-3	-9	-2	4
Cc1cccc(NC(=O)CN2C(=O)S/C(=C\C(=O)Nc3ccc(Cl)cc3)C2=O)c1	nt	nt	-10	nt	199*
C[C@@H]1CN([C@@H](C)CO)C(=O)c2cc(C#CC3CCCCC3)cnc2O[C@H]1CN(C)S(=O)(=O)c1cccc(F)c1	22*	1	nt	9	nt
Cc1cccc(-c2ccc(C3[C@@H]4CN(Cc5cccc(F)c5)C[C@H]3N4)cc2)c1 (stereo partly drawn)	nt	nt	nt	nt	70*
O=C(COc1ccccc1)N(Cc1cccc(F)c1)C1CCS(=O)(=O)C1 (stereo not drawn)	-3	-8	-2	2	51*
CCSC1=C(C#N)C(c2ccc(C)s2)CC(=O)N1 (stereo not drawn)	16*	-1	8	2	11
COc1ccc(S(=O)(=O)Nc2ccc3c(c2)C(=O)N([C@@H](C)CO)C[C@@H](C)[C@@H](CN(C)Cc2ccc(Oc4ccccc4)cc2)O3)cc1	35*	2	nt	4	-6
COc1ccc(CNC(=O)O[C@@H]2C[C@H]3C(=O)N(c4ccccc4)C(=O)[C@H]3[C@@]3(CN(S(=O)(=O)c4ccc(C)cc4)C[C@H]3C)[C@@H]2O)cc1OC	-1	1	3	-2	-9
CCCC(=O)Nc1ccc2c(c1)OC[C@H](C)N(Cc1nccs1)C[C@H](C)[C@H](OC)CN(C)C2=O	7	8	nt	2	-7
CCCNC(=O)C[C@@H]1C[C@H]2c3cc(NC(=O)Nc4ccccc4)ccc3O[C@H]2[C@@H](CO)O1	nt	nt	nt	nt	10
O=C(Cc1ccccc1)NCC(=O)N/N=C/c1ccc(C(=O)O)cc1	-3	18	1	1	-6
O=C(C1=C[C@@H](c2ccccc2)C[C@@H](OCc2ccc(CO)cc2)O1)N1CCCC1	-19	-2	nt	7	nt
C[C@@H]1CN([C@H](C)CO)C(=O)c2cccc(NS(=O)(=O)c3ccccc3)c2O[C@@H]1CN(C)S(=O)(=O)c1ccccc1	3	-7	nt	6	-2
C[C@@H]1CN([C@@H](C)CO)C(=O)c2cc(C#CC3CCCC3)cnc2O[C@@H]1CN(C)C(=O)Nc1ccccc1	4	1	nt	-15	6

Assay outcomes as filed in PubChem BioAssay.
